Results gathered from unrelated publications.
Each line is one published result; the experiments were not run side by side.
Target: Peroxisome proliferator-activated receptor alpha (PPARA, Homo sapiens, UniProt Q07869)
Sequence (Q07869 1-468, as in one of the studies): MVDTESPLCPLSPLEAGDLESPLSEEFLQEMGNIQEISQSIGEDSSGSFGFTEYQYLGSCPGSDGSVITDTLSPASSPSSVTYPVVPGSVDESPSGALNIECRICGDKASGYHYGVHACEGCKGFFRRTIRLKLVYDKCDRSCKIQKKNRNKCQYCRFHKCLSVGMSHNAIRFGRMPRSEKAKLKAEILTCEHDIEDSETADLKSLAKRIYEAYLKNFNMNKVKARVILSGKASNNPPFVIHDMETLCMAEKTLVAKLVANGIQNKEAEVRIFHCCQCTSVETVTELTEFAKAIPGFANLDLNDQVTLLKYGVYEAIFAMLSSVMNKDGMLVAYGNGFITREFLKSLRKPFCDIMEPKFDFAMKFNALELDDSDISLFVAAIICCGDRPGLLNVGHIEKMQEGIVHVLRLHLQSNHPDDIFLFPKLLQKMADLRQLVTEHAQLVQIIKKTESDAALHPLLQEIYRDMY

| Structure (SMILES) | test | measurement | result |
| --- | --- | --- | --- |
| CCCCCC#CCC#CCC#CCC#CCCCC(=O)O | reporter gene, agonist, luciferase | EC50 | 0.99 µM |
| O=C(Nc1ccc(OCCF)cc1)c1cc([N+](=O)[O-])ccc1Cl | enzyme activity in cells, inhibitor | IC50 | > 2 µM |
| O=C(Nc1ccc(Oc2ncccn2)cc1C(=O)O)c1ccc(Cl)cc1Cl | ligand displacement, TR-FRET | IC50 | 11.9 µM |
| C=CCc1ccc(O)c(-c2cc(CC=C)ccc2O)c1 | ligand displacement, TR-FRET | Ki | 3.38 µM |
| Cc1c(C)n(Cc2ccc(-c3ccccc3C(=O)O)cc2)c2ccc(C(=O)N[C@@H](C)c3ccc(C(C)(C)C)cc3)cc12 | ligand displacement, TR-FRET | Ki | 0.594 µM |
| CC(C)(Oc1ccc(C(=O)c2ccc(Cl)cc2)cc1)C(=O)O | reporter gene, agonist, luciferase | EC50 | 47.1 µM |
| Cc1ccc(C)c(OCCCC(C)(C)C(=O)O)c1 | reporter gene, agonist, luciferase | EC50 | 58 µM |
| C=CCc1ccc(O)c(-c2ccc(O)c(CC=C)c2)c1 | ligand displacement, TR-FRET | Ki | 4.6 µM |
| O=C(Nc1ccc(CCF)cc1)c1cc([N+](=O)[O-])ccc1Cl | enzyme activity in cells, inhibitor | IC50 | > 2 µM |
| CC1(C)C=Cc2c(cc3oc(-c4ccccc4)c(O)c(=O)c3c2O)O1 | ligand displacement, TR-FRET | Ki | 3.3 µM |
